Screening data from PubChem BioAssay.
An excerpt weighted towards active compounds, which were near 0.27% of everything screened.
CaV13 FRET inh: Disruptors of the CACNA1D IQ motif to Ca2+-dependent inactivation inhibitor domain association, primary screening, Förster resonance energy transfer in intact living …. AID 743397. actives 0.098% (n = 340,000). inhibition, % at 12.3 µM. HEK cells, CFP/YFP FRET ICDI-IQ, plate reader, 10 min; percent FRET-ratio fall versus neutral wells;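 active means mean replicate inhibition of at least 30% and at least 1% of replicates passing that level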;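 further: 0% = median of the neutral control wells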
Xi reactivation: X-chromosome reactivation activator. activation, % at 7.58 µM. actives 0.055% (n = 360,000). XiGFP mouse fibroblasts, % GFP-positive cells imaging, 3 d; cells co-treated with 5-aza-dC sensitizer; scaled so ellipticine positive control = 100%;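 active means mean normalized replicate activation at least 10% and every replicate at or above 10%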;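 further: 0% = median of on-plate neutral control wells and 100% = ellipticine 6 µM median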
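System: XiGFP fibroblasts, SV40-immortalized. Medium: DMEM plus 5-aza-dC sensitizer. Doses: single point. Timing: 3 d treatment, 15 min room-temperature fixation. Control set: ellipticine 6 µM.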
PvdQ acylase: P. aeruginosa PvdQ acylase inhibition; purified PvdQ acylase, fluorescence plate reader; inhibition, % at 10 µM; actives 0.063% (n = 340,000); AID 488965; in the data active means inhibition above about 30%, passing the limit was not always enough;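 further: 0% = vehicle neutral wells and 100% = reference inhibitor wells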
ERAP1 HTS inh: inhibitors of human ERAP1 aminopeptidase. Q9NZ08. recombinant ERAP1, Leu-AMC fluorescence, 60 min. inhibition, % at 10.7 µM. actives 0.15% (n = 340,000). AID 652197;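 active means mean replicate inhibition of at least 30%, or all replicates individually reaching that 30% level; inactive means mean below 30% and not every replicate reaching it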;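 further: 0% = neutral control wells and 100% = L-leucinethiol positive control wells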
Target sequence (Q9NZ08 whole entry, looked up): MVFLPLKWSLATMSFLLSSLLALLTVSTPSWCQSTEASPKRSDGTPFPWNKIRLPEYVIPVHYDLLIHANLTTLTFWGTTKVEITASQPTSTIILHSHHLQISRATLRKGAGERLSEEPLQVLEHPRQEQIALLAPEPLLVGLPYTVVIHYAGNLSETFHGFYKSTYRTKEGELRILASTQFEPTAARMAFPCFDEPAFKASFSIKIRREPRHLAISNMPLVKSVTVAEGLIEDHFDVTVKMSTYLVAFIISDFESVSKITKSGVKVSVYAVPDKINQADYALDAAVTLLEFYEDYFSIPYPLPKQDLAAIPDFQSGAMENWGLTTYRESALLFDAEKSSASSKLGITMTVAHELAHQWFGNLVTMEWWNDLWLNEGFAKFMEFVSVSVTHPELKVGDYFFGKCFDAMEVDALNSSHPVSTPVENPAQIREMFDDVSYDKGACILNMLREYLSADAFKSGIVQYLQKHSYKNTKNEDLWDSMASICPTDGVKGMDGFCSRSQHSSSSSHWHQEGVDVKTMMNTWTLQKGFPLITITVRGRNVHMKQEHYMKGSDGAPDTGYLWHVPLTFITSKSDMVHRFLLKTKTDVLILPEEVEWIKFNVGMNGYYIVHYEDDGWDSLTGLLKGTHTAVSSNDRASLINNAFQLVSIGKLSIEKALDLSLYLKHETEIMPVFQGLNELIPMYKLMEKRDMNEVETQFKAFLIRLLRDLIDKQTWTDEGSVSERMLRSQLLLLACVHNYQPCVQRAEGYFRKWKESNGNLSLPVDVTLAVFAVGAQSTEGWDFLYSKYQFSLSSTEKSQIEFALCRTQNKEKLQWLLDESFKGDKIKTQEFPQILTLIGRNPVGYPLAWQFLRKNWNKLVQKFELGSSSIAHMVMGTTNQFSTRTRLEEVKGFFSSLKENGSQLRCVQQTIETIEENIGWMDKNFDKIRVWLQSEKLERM
* marks the source's active call; other numbers are inactive results.

How did COc1ccccc1NC(=O)N1[C@H](C#N)[C@@H](c2ccccc2)[C@@H]1CO do in these assays?
Xi reactivation: 0; ERAP1 HTS inh: 0

How did Cc1cccn2c(=O)c3cc(C(=O)NCCc4ccccc4)c(=N)n(Cc4ccco4)c3nc12 do in these assays?
CaV13 FRET inh: -3; Xi reactivation: 0; PvdQ acylase: -10; ERAP1 HTS inh: -8

Results for CNC[C@@H]1Oc2ccc(N)cc2C(=O)N(C)C[C@@H]1C ?
Xi reactivation: 0

How did O=c1[nH]c(=O)c2[nH]c(=S)[nH]c2[nH]1 do in these assays?
CaV13 FRET inh: -6; Xi reactivation: 0; PvdQ acylase: -15; ERAP1 HTS inh: 50*

How did O=C(CSc1nnc(-c2cccs2)n1-c1ccccc1)N1CCCC1 do in these assays?
CaV13 FRET inh: -3; PvdQ acylase: -11

How did N#C/C(=C/c1ccc(-c2ccc(S(N)(=O)=O)cc2)o1)C(=O)Nc1ccccc1 do in these assays?
CaV13 FRET inh: -5; Xi reactivation: 0; PvdQ acylase: 14

Results for COc1ccc2c3c(n(C)c2c1)[C@H](CO)N(CC1CC1)CC31CN(C(=O)c2ccc(F)cc2)C1 ?
Xi reactivation: 0

How did Cn1c2ccccc2c(=O)c2ccc(F)cc21 do in these assays?
CaV13 FRET inh: 186*; Xi reactivation: 0; PvdQ acylase: -12; ERAP1 HTS inh: -39

Results for C[C@@H]1CN([C@H](C)CO)C(=O)c2cc(NC(=O)Cn3cnnn3)ccc2O[C@@H]1CN(C)S(=O)(=O)c1cccs1 ?
Xi reactivation: -1; ERAP1 HTS inh: -3

How did COC(=O)C1=CN(Cc2ccc(OC)c(OC)c2)C=C(C(=O)OC)C1c1cccc(OC)c1OC do in these assays?
CaV13 FRET inh: 3; Xi reactivation: 0; PvdQ acylase: 9; ERAP1 HTS inh: -60

How did Cc1[nH]c2ccccc2c1/C=N/Nc1ccc([N+](=O)[O-])cc1 do in these assays?
CaV13 FRET inh: -16; Xi reactivation: 75*; PvdQ acylase: -7; ERAP1 HTS inh: -1

What do the screens show for `CCOC(=O)N1CCN(C(=O)/C(=C/c2ccc(OC)c(OC)c2)NC(=O)c2ccccc2)CC1`?
CaV13 FRET inh: -5; Xi reactivation: 0; PvdQ acylase: -7; ERAP1 HTS inh: -2

What do the screens show for `NS(=O)(=O)c1cccc(-n2cnnn2)c1`?
CaV13 FRET inh: -6; Xi reactivation: 40*; PvdQ acylase: -4

What do the screens show for `COCC[N+]1(C)CCCCC1`?
CaV13 FRET inh: 6; Xi reactivation: 0; PvdQ acylase: -3; ERAP1 HTS inh: 89*

Results for CC(=O)Nc1cccc2c1O[C@H](CN(C)C(=O)OC(C)(C)C)[C@H](C)CN(C)C2=O ?
Xi reactivation: 0

How did Nn1c(SCC(=O)N2CCCC2)nnc1-c1cccs1 do in these assays?
CaV13 FRET inh: 33*; Xi reactivation: 1; ERAP1 HTS inh: 1

Results for CC(C)NC(=O)N1C[C@@H]2C(c3ccc(Br)cc3)[C@H](C1)N2CC(F)(F)F (stereo not given in full) ?
Xi reactivation: 0

Results for S=c1[nH]c2ccc(Cc3ccc4[nH]c(=S)[nH]c4c3)cc2[nH]1 ?
CaV13 FRET inh: 42*; Xi reactivation: 0; PvdQ acylase: -12; ERAP1 HTS inh: -3

How did C#CCn1c(=NC(=O)c2ccc(Cl)s2)sc2cccc(OC)c21 do in these assays?
CaV13 FRET inh: -5; Xi reactivation: 0; PvdQ acylase: -4; ERAP1 HTS inh: 30*

Results for COc1ccc(/C=C(\NC(=O)c2ccccc2)C(=O)OC[C@@H]2CCC[N+]3(C)CCCCC23)cc1OC (stereo not given in full) ?
CaV13 FRET inh: 6; Xi reactivation: 0; PvdQ acylase: 0; ERAP1 HTS inh: 39*

What do the screens show for `O=C1C=C(c2ccccc2)OC(c2ccccc2)O1` (stereo not given)?
CaV13 FRET inh: -3; Xi reactivation: 0; PvdQ acylase: 47*; ERAP1 HTS inh: -9

How did S=C(NCc1ccc2c(c1)OCO2)Nc1ccc2nsnc2c1 do in these assays?
CaV13 FRET inh: -4; Xi reactivation: 1; PvdQ acylase: 41*; ERAP1 HTS inh: -2

How did O=C(CSCc1ccco1)N1CCc2ccccc21 do in these assays?
PvdQ acylase: 86*

What do the screens show for `CC1CC(C)CN(CCCNC(=O)CCC(=O)N2CC(C)Oc3ccccc32)C1` (stereo not given)?
CaV13 FRET inh: 38*; Xi reactivation: 0; PvdQ acylase: 0; ERAP1 HTS inh: 2
